According to ChEMBL document CHEMBL3045357, “DNA adducts as biomarkers for oxidative and genotoxic stress from pesticides in crop plants” (J Agric Food Chem, 2008):

What was measured:
Type in all cases: organism-based
Conditions in all cases: in vivo, other, 336 h
[1] = test system: Glycine max; experiment: Genotoxicity in Glycine max (soybean) exposed to compound through spray 4 times over 2 weeks assessed as relative adduct level A6 measured per 10^9 nucleotides using [32P]labeling based autoradiography relative to untreated control
Summary of the method: (§1)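 Plants (2–6 weeks grown), groups of 2–4, sprayed 4 times over 2 weeks with formulations diluted per label (chlorothalonil 1:256, carbaryl 1:64 in water); controls water-sprayed. DNA from 1 g leaf via DNeasy Maxi kit. 10 µg DNA digested with micrococcal nuclease/spleen phosphodiesterase (4 h, 37 °C), NP1-enriched (45 min, 37 °C), labelled with [γ-32P]ATP/T4 kinase (45 min, 37 °C).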

[2] = test system: Glycine max; experiment: Genotoxicity in Glycine max (soybean) exposed to compound through spray 4 times over 2 weeks assessed as relative adduct level A5 measured per 10^9 nucleotides using [32P]labeling based autoradiography relative to untreated control; summary of the method: as §1
[3] = test system: Glycine max; experiment: Genotoxicity in Glycine max (soybean) exposed to compound through spray 4 times over 2 weeks assessed as relative adduct level A4 measured per 10^9 nucleotides using [32P]labeling based autoradiography relative to untreated control; summary of the method: as §1
[4] = test system: Glycine max; experiment: Genotoxicity in Glycine max (soybean) exposed to compound through spray 4 times over 2 weeks assessed as relative adduct level A3 measured per 10^9 nucleotides using [32P]labeling based autoradiography relative to untreated control; summary of the method: as §1
[5] = test system: Glycine max; experiment: Genotoxicity in Glycine max (soybean) exposed to compound through spray 4 times over 2 weeks assessed as relative adduct level A2 measured per 10^9 nucleotides using [32P]labeling based autoradiography relative to untreated control; summary of the method: as §1
[6] = test system: Glycine max; experiment: Genotoxicity in Glycine max (soybean) exposed to compound through spray 4 times over 2 weeks assessed as relative adduct level A1 measured per 10^9 nucleotides using [32P]labeling based autoradiography relative to untreated control; summary of the method: as §1
[7] = test system: Glycine max; experiment: Genotoxicity in Glycine max (soybean) exposed to compound through spray 4 times over 2 weeks assessed as HNE-dG adducts using [32P]labeling based autoradiography (reference value: 34 cpm); summary of the method: as §1
[8] = test system: Cucurbita pepo; experiment: Genotoxicity in Cucurbita pepo (pumpkin) exposed to compound through spray 4 times over 2 weeks assessed as relative adduct level A6 measured per 10^9 nucleotides using HX-dG internal standard using [32P]labeling based autoradiography relative to untreated control; summary of the method: as §1
[9] = test system: Cucurbita pepo; experiment: Genotoxicity in Cucurbita pepo (pumpkin) exposed to compound through spray 4 times over 2 weeks assessed as relative adduct level A5 measured per 10^9 nucleotides using HX-dG internal standard using [32P]labeling based autoradiography relative to untreated control; summary of the method: as §1
[10] = test system: Cucurbita pepo; experiment: Genotoxicity inCucurbita pepo (pumpkin) exposed to compound through spray 4 times over 2 weeks assessed as relative adduct level A4 measured per 10^9 nucleotides using HX-dG internal standard using [32P]labeling based autoradiography relative to untreated control
Summary of the method: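 Plants grown 2-6 weeks, groups of 2-4 sprayed four times over 2 weeks with label-rate formulations; water-sprayed controls. Leaf DNA kit-extracted. 10 µg DNA digested with micrococcal nuclease/spleen phosphodiesterase 4 h at 37 °C. NP1-enriched, then labeled with [γ-32P]ATP/T4 kinase 45 min at 37 °C. 2D PEI-cellulose TLC, imager readout. Samples spiked with 50 fmol HX-dG standard.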

[11] = test system: Cucurbita pepo; experiment: Genotoxicity in Cucurbita pepo (pumpkin) exposed to compound through spray 4 times over 2 weeks assessed as relative adduct level A3 measured per 10^9 nucleotides using HX-dG internal standard using [32P]labeling based autoradiography relative to untreated control; summary of the method: as §1
[12] = test system: Glycine max; experiment: Genotoxicity in Glycine max (soybean) exposed to compound through spray 4 times over 2 weeks assessed as relative adduct level A2 measured per 10^9 nucleotides using HX-dG internal standard using [32P]labeling based autoradiography relative to untreated control; summary of the method: as §1
[13] = test system: Glycine max; experiment: Genotoxicity in Glycine max (soybean) exposed to compound through spray 4 times over 2 weeks assessed as relative adduct level A1 measured per 10^9 nucleotides using HX-dG internal standard using [32P]labeling based autoradiography relative to untreated control; summary of the method: as §1
[14] = test system: Cucurbita pepo; experiment: Genotoxicity in Cucurbita pepo (pumpkin) exposed to compound through spray 4 times over 2 weeks assessed as relative adduct level A2 measured per 10^9 nucleotides using HX-dG internal standard using [32P]labeling based autoradiography relative to untreated control; summary of the method: as §1
[15] = test system: Cucurbita pepo; experiment: Genotoxicity in Cucurbita pepo (pumpkin) exposed to compound through spray 4 times over 2 weeks assessed as relative adduct level A1 measured per 10^9 nucleotides using HX-dG internal standard using [32P]labeling based autoradiography relative to untreated control; summary of the method: as §1
[16] = test system: Cucurbita pepo; experiment: Genotoxicity in Cucurbita pepo (pumpkin) exposed to compound through spray 4 times over 2 weeks assessed as relative adduct level A6 measured per 10^9 nucleotides using [32P]labeling based autoradiography relative to untreated control; summary of the method: as §1
[17] = test system: Cucurbita pepo; experiment: Genotoxicity in Cucurbita pepo (pumpkin) exposed to compound through spray 4 times over 2 weeks assessed as relative adduct level A5 measured per 10^9 nucleotides using [32P]labeling based autoradiography relative to untreated control; summary of the method: as §1
[18] = test system: Cucurbita pepo; experiment: Genotoxicity in Cucurbita pepo (pumpkin) exposed to compound through spray 4 times over 2 weeks assessed as relative adduct level A4 measured per 10^9 nucleotides using [32P]labeling based autoradiography relative to untreated control; summary of the method: as §1
[19] = test system: Cucurbita pepo; experiment: Genotoxicity in Cucurbita pepo (pumpkin) exposed to compound through spray 4 times over 2 weeks assessed as relative adduct level A3 measured per 10^9 nucleotides using [32P]labeling based autoradiography relative to untreated control; summary of the method: as §1
[20] = test system: Cucurbita pepo; experiment: Genotoxicity in Cucurbita pepo (pumpkin) exposed to compound through spray 4 times over 2 weeks assessed as relative adduct level A2 measured per 10^9 nucleotides using [32P]labeling based autoradiography relative to untreated control; summary of the method: as §1
[21] = test system: Cucurbita pepo; experiment: Genotoxicity in Cucurbita pepo (pumpkin) exposed to compound through spray 4 times over 2 weeks assessed as relative adduct level A1 measured per 10^9 nucleotides using [32P]labeling based autoradiography relative to untreated control; summary of the method: as §1
[22] = test system: Vitis vinifera; experiment: Genotoxicity in Vitis vinifera exposed to compound through spray 4 times over 2 weeks assessed as relative adduct level A3 measured per 10^9 nucleotides using HX-dG internal standard using [32P]labeling based autoradiography relative to untreated control; summary of the method: as §1
[23] = test system: Glycine max; experiment: Genotoxicity in Glycine max (soybean) exposed to compound through spray 4 times over 2 weeks assessed as HNE-dG adducts measured per 10^9 nucleotides using [32P]labeling based autoradiography (reference value: 2 no unit); summary of the method: as §1
[24] = test system: Vitis vinifera; experiment: Genotoxicity in Vitis vinifera exposed to compound through spray 4 times over 2 weeks assessed as relative adduct level A2 measured per 10^9 nucleotides using HX-dG internal standard using [32P]labeling based autoradiography relative to untreated control; summary of the method: as §1
[25] = test system: Vitis vinifera; experiment: Genotoxicity in Vitis vinifera exposed to compound through spray 4 times over 2 weeks assessed as relative adduct level A1 measured per 10^9 nucleotides using HX-dG internal standard using [32P]labeling based autoradiography relative to untreated control; summary of the method: as §1

N#Cc1c(Cl)c(Cl)c(Cl)c(C#N)c1Cl [CHLOROTHALONIL]
Activity [1]: 324 | Activity [2]: 91 | Activity [3]: 134 | Activity [4]: 136 | Activity [5]: 172 | Activity [6]: 797 | Activity [7]: 8163 cpm | Activity [8]: 71701 cpm | Activity [9]: 3195 cpm | Activity [10]: 679 cpm | Activity [11]: 3033 cpm | Activity [12]: 8753 cpm | Activity [13]: 40547 cpm | Activity [14]: 1323 cpm | Activity [15]: 3731 cpm | Activity [16]: 1409 | Activity [17]: 63 | Activity [18]: 13 | Activity [19]: 60 | Activity [20]: 26 | Activity [21]: 73 | Activity [22]: 9447 cpm | Activity [23]: 160 | Activity [24]: 4015 cpm | Activity [25]: 2201 cpm
